The test system of assay [1] is Rattus norvegicus. As to the kind of experiment: Antihypertensive activity was determined in cannulated spontaneously hypertensive rats(SHR) and maximum decrease of mean arterial blood pressure (MABP) at 10 mg/kg oral dose. It is filed as functional, Artery. The method in brief: (§1)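 Cannulated SHR given compound by gastric gavage in 0.5% methylcellulose (5 mL/kg), doses 0.1–50 mg/kg, 4–8 animals per dose, after 1-h equilibration. MABP recorded for 4 h; maximal % decrease reported with time to peak effect. Significance by two-way analysis of variance.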

The test system of assay [2] is Rattus norvegicus. As to the kind of experiment: Vasopressor responses to epinephrine as a measure of the alpha-1-adrenoceptor blocking activity at 2.5 mg/kg administered orally was reported to be reversed. The format is functional, organism-based. Also noted: dose 2.5 mg/kg.
Assay [3] has as its system Rattus norvegicus. The assay can be described thus: Antihypertensive activity was determined in cannulated spontaneously hypertensive rats(SHR) and heart rate response was reported to reduce by 10-25% after 4 hr at a peroral dose of 5 mg/kg. Also on record: dose 5 mg/kg. It is filed as functional, organism-based.
In assay [4] the test system is Rattus norvegicus. As to the kind of experiment: Antagonism of vasopressor responses to epinephrine as a measure of the alpha-1-adrenoceptor blocking activity at 5 mg/kg administered orally was reported to be reversed. Also on record: dose 5 mg/kg. The format is functional, organism-based.
Assay [5] relates to Rattus norvegicus. As to the kind of experiment: Antihypertensive activity was determined in cannulated spontaneously hypertensive rats(SHR) and heart rate response was reported to reduce by 10-25% after 4 hr at a peroral dose of 10 mg/kg. The format is functional, organism-based. Also on record: dose 10 mg/kg.
The test system of assay [6] is Rattus norvegicus. The assay can be described thus: Vasopressor responses to epinephrine as a measure of the alpha-1-adrenoceptor blocking activity at 10 mg/kg administered orally was reported to be reversed. It is filed as functional, organism-based. Also noted: dose 10 mg/kg.
In assay [7] the test system is Rattus norvegicus. As to the kind of experiment: Antihypertensive activity was determined in cannulated spontaneously hypertensive rats(SHR) and heart rate response was reported to reduce by 10-25% after 4 hr at a peroral dose of 1.0 mg/kg. It is filed as functional, organism-based. Also on record: dose 1 mg/kg.
Assay [8] concerns Rattus norvegicus. As to the kind of experiment: Antihypertensive activity was determined in cannulated spontaneously hypertensive rats(SHR) and maximum decrease of mean arterial blood pressure (MABP) at 5 mg/kg oral dose. The format is functional, Artery. Summed up:
as §1

In assay [9] the test system is Rattus norvegicus. The assay can be described thus: Antihypertensive activity was determined in cannulated spontaneously hypertensive rats(SHR) and maximum decrease of mean arterial blood pressure (MABP) at 1 mg/kg oral dose. The format is functional, Artery. Summed up:
as §1

The subject of assay [10] is Rattus norvegicus. As to the kind of experiment: Antihypertensive activity was determined in cannulated spontaneously hypertensive rats(SHR) and maximum decrease of mean arterial blood pressure (MABP) at 2.5 mg/kg oral dose. It is filed as functional, Artery. The method in brief: as §1
In assay [11] the test system is Rattus norvegicus. As to the kind of experiment: Antihypertensive activity was determined in cannulated spontaneously hypertensive rats(SHR) and heart rate response was reported to reduce by 10-25% after 4 hr at a peroral dose of 2.5 mg/kg. It is filed as functional, organism-based. Also noted: dose 2.5 mg/kg.
The test system of assay [12] is Rattus norvegicus. As to the kind of experiment: Vasopressor responses to epinephrine as a measure of the alpha-1-adrenoceptor blocking activity at 1 mg/kg administered orally was reported to be antagonized. The format is functional, organism-based. Also on record: dose 1 mg/kg.
The test system of assay [13] is Rattus norvegicus. The assay can be described thus: Antihypertensive activity was determined in cannulated spontaneously hypertensive rats(SHR) and activity rating was given with respect to MABP values at 25 mg/kg oral dose;MABP reduced by 15-25% and an appreciable antihypertensive at 2.5-5 mg/kg. It is filed as functional, organism-based. Also on record: dose 25 mg/kg.

Assay [14] relates to Rattus norvegicus. As to the kind of experiment: Antihypertensive activity was determined in cannulated spontaneously hypertensive rats(SHR) and heart rate response was reported to reduce by 10-25% after 4 hr at a peroral dose of 25 mg/kg. The format is functional, organism-based. Also on record: dose 25 mg/kg.
In assay [15] the test system is Rattus norvegicus. As to the kind of experiment: Vasopressor responses to epinephrine as a measure of the alpha-1-adrenoceptor blocking activity at 10 mg/kg administered orally was reported to be potentiated. It is filed as functional, organism-based. Also noted: dose 10 mg/kg.
For assay [16], the system named is Rattus norvegicus. As to the kind of experiment: Vasopressor responses to epinephrine as a measure of the alpha-1-adrenoceptor blocking activity at 25 mg/kg administered orally was reported to be slightly. Also noted: dose 25 mg/kg. It is filed as functional, organism-based.
The test system of assay [17] is Rattus norvegicus. As to the kind of experiment: Antihypertensive activity was determined in cannulated spontaneously hypertensive rats(SHR) and maximum decrease of mean arterial blood pressure (MABP) at 25 mg/kg oral dose. The format is functional, Artery. The method in brief: as §1
Assay [18] concerns Rattus norvegicus. As to the kind of experiment: Antihypertensive activity was determined in cannulated spontaneously hypertensive rats(SHR) and marked bradycardia was reported at a dose of 10 mg/kg. Also on record: dose 10 mg/kg. It is filed as functional, organism-based.
In assay [19] the test system is Rattus norvegicus. As to the kind of experiment: Vasopressor responses to epinephrine as a measure of the alpha-1-adrenoceptor blocking activity at 1 mg/kg administered orally was reported to be reversed. Also on record: dose 1 mg/kg. It is filed as functional, organism-based.
The subject of assay [20] is Rattus norvegicus. As to the kind of experiment: Vasopressor responses to epinephrine as a measure of the alpha-1-adrenoceptor blocking activity at 0.25 mg/kg administered orally was reported to be reversed. The format is functional, organism-based. Also on record: dose 0.25 mg/kg.
For assay [21], the system named is Rattus norvegicus. The assay can be described thus: Antihypertensive activity was determined in cannulated spontaneously hypertensive rats(SHR) and heart rate response was reported to reduce by 10-25% after 4 hr at a peroral dose of 0.25 mg/kg. The format is functional, organism-based. Also noted: dose 0.25 mg/kg.
For assay [22], the system named is Rattus norvegicus. The assay can be described thus: Antihypertensive activity was determined in cannulated spontaneously hypertensive rats(SHR) and heart rate response was reported to be reduce by 10-25% after 4 hr at a dose of 50 mg/kg. It is filed as functional, organism-based. Also noted: dose 50 mg/kg.
Assay [23] relates to Rattus norvegicus. The assay can be described thus: Vasopressor responses to epinephrine as a measure of the alpha-1-adrenoceptor blocking activity at 50 mg/kg administered orally was reported to be antagonized. Also noted: dose 50 mg/kg. It is filed as functional, organism-based.
Assay [24] concerns Rattus norvegicus. The assay can be described thus: Antihypertensive activity was determined in cannulated spontaneously hypertensive rats(SHR) and maximum decrease of mean arterial blood pressure (MABP) at 50 mg/kg oral dose. The format is functional, Artery. Summed up: as §1

In the case of `Br.CCCN1CCN(CCC)C2c3c(C)c4ccccc4n3CCC21` (configuration not stated), the “Decrease in MABP” value with Rattus norvegicus [1] was determined as 18%; with Rattus norvegicus [8], 12%; with Rattus norvegicus [9] it was 13%; in the assay with Rattus norvegicus [10], 16%. The Activity result in the assay on Rattus norvegicus [2], in the assay on Rattus norvegicus [4], in the assay with Rattus norvegicus [6] and with Rattus norvegicus [12] was “Antagonism reversed” each time. For the same compound, the HR result in the assay on Rattus norvegicus [3], in the assay with Rattus norvegicus [5], in the assay on Rattus norvegicus [7] and with Rattus norvegicus [11] was “Heart rate response was reported to reduce by 10-25% after 4 hr at a peroral dose of 1.0 mg/kg” in each case.

As to `Cc1c2n(c3ccccc13)CCC1NCCNC21` (configuration not stated), the entries for the “Decrease in MABP” value in the assay on Rattus norvegicus [1] and with Rattus norvegicus [17] were 19% and 27%, respectively. Moreover, the Activity rating result in the assay with Rattus norvegicus [13] was “MABP reduced by 15-25% and an appreciable antihypertensive at 2.5-5 mg/kg”. For the same compound, the HR entry in the assay on Rattus norvegicus [14] is on record as “Heart rate response was reported to reduce by 10-25% after 4 hr at a peroral dose of 25 mg/kg”. Besides, the Activity result with Rattus norvegicus [15] and in the assay on Rattus norvegicus [16] was “Vasopressor response potentiated” in each case.

With `Br.CCCN1CCN(CC)C2CCn3c(c(C)c4ccccc43)C21` (configuration not stated), the “Decrease in MABP” value in the assay with Rattus norvegicus [1] came to 42%; with Rattus norvegicus [9] it was 13%; in the assay with Rattus norvegicus [10], 24%. The Activity result with Rattus norvegicus [2], with Rattus norvegicus [6] and in the assay on Rattus norvegicus [19] was “Vasopressor response reversed” throughout. In the assay with Rattus norvegicus [18], the HR result is listed as “Heart rate response was reported to reduce by 10-25% after 4 hr at a peroral dose of 1.0 mg/kg”.

For the compound `CCCCN1CCN(CC)C2CCn3c(c(C)c4ccccc43)C21.Cl.Cl` (configuration not stated), the entries for the “Decrease in MABP” value with Rattus norvegicus [1] and in the assay on Rattus norvegicus [9] were 36% and 16%, respectively. In the assay on Rattus norvegicus [5], the HR entry is recorded as “Heart rate response was reported to reduce by 10-25% after 4 hr at a peroral dose of 10 mg/kg”. Also, the Activity entry with Rattus norvegicus [6] and with Rattus norvegicus [19] was “Vasopressor response reversed” in each case.

Consider `CCN1CCN(C(C)C)C2CCn3c(c(C)c4ccccc43)C21` (configuration not stated), for which the Activity result in the assay on Rattus norvegicus [20], with Rattus norvegicus [2], in the assay with Rattus norvegicus [6] and with Rattus norvegicus [19] was “Vasopressor response reversed” in each case. For the same compound, the “Decrease in MABP” value in the assay with Rattus norvegicus [1] is recorded as 56%; with Rattus norvegicus [9], 40%; in the assay on Rattus norvegicus [10], 52%. The HR result in the assay on Rattus norvegicus [21], in the assay on Rattus norvegicus [7] and in the assay on Rattus norvegicus [11] was “Heart rate response was reported to reduce by 10-25% after 4 hr at a peroral dose of 0.25 mg/kg” in each case.

With `Cc1c2n(c3ccccc13)CCC1C2N(C)CCN1C` (configuration not stated), the results for the HR result in the assay on Rattus norvegicus [3], in the assay on Rattus norvegicus [22] and in the assay on Rattus norvegicus [5] were “Heart rate response was reported to reduce by 10-25% after 4 hr at a peroral dose of 10 mg/kg”, “Heart rate response was reported to be reduce by 10-25% after 4 hr at a dose of 50 mg/kg” and “Heart rate response was reported to reduce by 10-25% after 4 hr at a peroral dose of 10 mg/kg”, respectively. Moreover, the Activity entry was “Vasopressor response antagonized” in the assay on Rattus norvegicus [23] and “Vasopressor response reversed” in the assay on Rattus norvegicus [6].

Consider `Cc1c2n(c3ccccc13)CCC1C2N(C)CCN1C.Cl.Cl` (configuration not stated), for which the “Decrease in MABP” value in the assay on Rattus norvegicus [24] is 12%.

`CCN1CCN(C(C)C)C2CCn3c(c(C)c4cc(Br)ccc43)C21.Cl.Cl` (configuration not stated) registered a Decrease in MABP with Rattus norvegicus [24] of 20%.

(Values after ChEMBL document CHEMBL1123678, “Octahydropyrazino[2',3':3,4]pyrido[1,2-a]indoles. A new class of potent antihypertensive agents” (1987).)
